In ChEMBL document CHEMBL3627671, “Novel derivatives of nitro-substituted salicylic acids: Synthesis, antimicrobial activity and cytotoxicity” (Bioorg Med Chem, 2015):
In brackets after ≈: the same amount, converted by molar mass.

How the values were obtained:
Escherichia coli [1] = assay: Antibacterial activity against Escherichia coli CCM4517 after 24 hrs by microdilution broth method; format: functional; settings: CCM4517, 24 h
Method in brief: (§1)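 Mueller-Hinton broth microdilution (modified M07-A07), pH 7.4 (±0.2). Compounds dissolved in DMSO, tested at final 500 to 0.49 µmol/L. Inoculum in sterile water matched to 0.5 McFarland. Incubated in the dark, humid atmosphere, 35 °C, read at 24 and 48 h visually and at 540 nm. MIC taken as ≥95% growth reduction (IC95) versus control.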

[2] = tested on: Staphylococcus epidermidis; assay: Antibacterial activity against Staphylococcus epidermidis H 6966/08 after 24 hrs by microdilution broth method; format: functional; settings: H 6966/08, 24 h; method in brief: as §1
Aspergillus fumigatus [3] = assay: Antifungal activity against Aspergillus fumigatus 231 after 48 hrs by microdilution broth method; format: functional; settings: Aspergillus fumigatus, 231, 48 h
Method in brief: (§2)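 CLSI M27-A3 broth microdilution in RPMI 1640 with glutamine, buffered to pH 7.0 with MOPS; DMSO diluent. Yeast inoculum 5 × 10^3 ± 0.2 CFU/mL. Moulds grown on Sabouraud agar 3–10 days before spore harvest, final inoculum 0.5-5 × 10^4 CFU/mL, checked in a Bürker chamber. Incubated dark, humid, 35 °C, read at 24 and 48 h visually and at 540 nm. MIC taken as ≥80% (yeasts) or ≥50% (filamentous) growth reduction versus control.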

Candida albicans [4] = assay: Antifungal activity against Candida albicans ATCC 44859 after 48 hrs by microdilution broth method; format: functional; settings: ATCC 44859, 48 h; method in brief: as §2
Enterococcus sp. [5] = assay: Antibacterial activity against Enterococcus sp. J 14365/08 after 48 hrs by microdilution broth method; format: functional; settings: J 14365/08, 48 h; method in brief: as §1
Pseudomonas aeruginosa [6] = assay: Antibacterial activity against Pseudomonas aeruginosa CCM 1961 after 48 hrs by microdilution broth method; format: functional; settings: CCM 1961, 48 h; method in brief: as §1
Klebsiella pneumoniae [7] = assay: Antibacterial activity against ESBL-positive Klebsiella pneumoniae J 14368/08 after 24 hrs by microdilution broth method; format: functional; settings: J 14368/08, 24 h; method in brief: as §1
Mycobacterium kansasii [8] = assay: Antimycobacterial activity against Mycobacterium kansasii 6509/96 after 21 days; format: functional; settings: 6509/96, 504 h
Method in brief: (§3)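 Šula's semisynthetic medium micromethod at 37 °C, read after 7, 14 and 21 days. The 1.0 McFarland suspension was diluted 10^-4. MIC determined. 6509/96 is a clinical isolate.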

Klebsiella pneumoniae [9] = assay: Antibacterial activity against Klebsiella pneumoniae D 11750/08 after 48 hrs by microdilution broth method; format: functional; settings: D 11750/08, 48 h; method in brief: as §1
Mycobacterium avium [10] = assay: Antimycobacterial activity against Mycobacterium avium 330/80 after 14 days; format: functional; settings: 330/80, 336 h
Enterococcus sp. [11] = assay: Antibacterial activity against Enterococcus sp. J 14365/08 after 24 hrs by microdilution broth method; format: functional; settings: J 14365/08, 24 h; method in brief: as §1
Candida albicans [12] = assay: Antifungal activity against Candida albicans ATCC 44859 after 24 hrs by microdilution broth method; format: functional; settings: ATCC 44859, 24 h; method in brief: as §2
[13] = tested on: Staphylococcus epidermidis; assay: Antibacterial activity against Staphylococcus epidermidis H 6966/08 after 48 hrs by microdilution broth method; format: functional; settings: H 6966/08, 48 h; method in brief: as §1
Pichia kudriavzevii [14] = assay: Antifungal activity against Candida krusei E28 after 48 hrs by microdilution broth method; format: functional; settings: E28, 48 h; method in brief: as §2
Trichosporon asahii [15] = assay: Antifungal activity against Trichosporon asahii 1188 after 48 hrs by microdilution broth method; format: functional; settings: Trichosporon asahii, 1188, 48 h; method in brief: as §2
Mycobacterium kansasii [16] = assay: Antimycobacterial activity against Mycobacterium kansasii 6509/96 after 14 days; format: functional; settings: 6509/96, 336 h; method in brief: as §3
[17] = tested on: Trichophyton mentagrophytes; assay: Antifungal activity against Trichophyton mentagrophytes 445 after 24 hrs by microdilution broth method; format: functional; settings: Trichophyton mentagrophytes, 445, 24 h
Nakaseomyces glabratus [18] = assay: Antifungal activity against Candida glabrata 20/I after 48 hrs by microdilution broth method; format: functional; method in brief: as §2
Escherichia coli [19] = assay: Antibacterial activity against Escherichia coli CCM4517 after 48 hrs by microdilution broth method; format: functional; settings: CCM4517, 48 h; method in brief: as §1
[20] = tested on: Mycobacterium tuberculosis; assay: Antimycobacterial activity against Mycobacterium tuberculosis H37Rv 331/88 after 21 days; format: functional; settings: H37Rv 331/88, 504 h
[21] = tested on: Mycobacterium tuberculosis; assay: Antimycobacterial activity against Mycobacterium tuberculosis H37Rv 331/88 after 14 days; format: functional; settings: H37Rv 331/88, 336 h
HepG2 = assay: Cytotoxicity against human HepG2 cells after 24 hrs […]; format: cell-based; settings: HepG2, 24 h
Lichtheimia corymbifera [22] = assay: Antifungal activity against Absidia corymbifera 272 after 24 hrs by microdilution broth method; format: functional; settings: Lichtheimia corymbifera, 272, 24 h; method in brief: as §2
Staphylococcus aureus [23] = assay: Antibacterial activity against methicillin-resistant Staphylococcus aureus H 5996/08 after 24 hrs by microdilution broth method; format: functional; settings: H 5996/08, 24 h
Mycobacterium kansasii [24] = assay: Antimycobacterial activity against Mycobacterium kansasii 6509/96 after 7 days; format: functional; settings: 6509/96, 168 h; method in brief: as §3
Candida tropicalis [25] = assay: Antifungal activity against Candida tropicalis 156 after 24 hrs by microdilution broth method; format: functional; settings: Candida tropicalis, 156, 24 h; method in brief: as §2
Trichosporon asahii [26] = assay: Antifungal activity against Trichosporon asahii 1188 after 24 hrs by microdilution broth method; format: functional; settings: Trichosporon asahii, 1188, 24 h; method in brief: as §2
Pseudomonas aeruginosa [27] = assay: Antibacterial activity against Pseudomonas aeruginosa CCM 1961 after 24 hrs by microdilution broth method; format: functional; settings: CCM 1961, 24 h; method in brief: as §1
Mycobacterium kansasii [28] = assay: Antimycobacterial activity against Mycobacterium kansasii 235/80 after 7 days; format: functional; settings: 235/80, 168 h; method in brief: as §3
Staphylococcus aureus [29] = assay: Antibacterial activity against methicillin-resistant Staphylococcus aureus H 5996/08 after 48 hrs by microdilution broth method; format: functional; settings: H 5996/08, 48 h
Lichtheimia corymbifera [30] = assay: Antifungal activity against Absidia corymbifera 272 after 48 hrs by microdilution broth method; format: functional; settings: Lichtheimia corymbifera, 272, 48 h; method in brief: as §2
Staphylococcus aureus [31] = assay: Antibacterial activity against Staphylococcus aureus CCM 4516/08 after 24 hrs by microdilution broth method; format: functional; settings: CCM 4516/08, 24 h
Mycobacterium kansasii [32] = assay: Antimycobacterial activity against Mycobacterium kansasii 235/80 after 14 days; format: functional; settings: 235/80, 336 h; method in brief: as §3
Klebsiella pneumoniae [33] = assay: Antibacterial activity against Klebsiella pneumoniae D 11750/08 after 24 hrs by microdilution broth method; format: functional; settings: D 11750/08, 24 h; method in brief: as §1
Aspergillus fumigatus [34] = assay: Antifungal activity against Aspergillus fumigatus 231 after 24 hrs by microdilution broth method; format: functional; settings: Aspergillus fumigatus, 231, 24 h; method in brief: as §2
Mycobacterium avium [35] = assay: Antimycobacterial activity against Mycobacterium avium 330/80 after 21 days; format: functional; settings: 330/80, 504 h
Candida tropicalis [36] = assay: Antifungal activity against Candida tropicalis 156 after 48 hrs by microdilution broth method; format: functional; settings: Candida tropicalis, 156, 48 h; method in brief: as §2
[37] = Selectivity index, ratio of CI50 for human HepG2 cells to MIC100 for Mycobacterium tuberculosis H37Rv 331/88
Pichia kudriavzevii [38] = assay: Antifungal activity against Candida krusei E28 after 24 hrs by microdilution broth method; format: functional; settings: E28, 24 h; method in brief: as §2
Staphylococcus aureus [39] = assay: Antibacterial activity against Staphylococcus aureus CCM 4516/08 after 48 hrs by microdilution broth method; format: functional; settings: CCM 4516/08, 48 h
[40] = tested on: Trichophyton mentagrophytes; assay: Antifungal activity against Trichophyton mentagrophytes 445 after 48 hrs by microdilution broth method; format: functional; settings: Trichophyton mentagrophytes, 445, 48 h
Mycobacterium kansasii [41] = assay: Antimycobacterial activity against Mycobacterium kansasii 235/80 after 21 days; format: functional; settings: 235/80, 504 h; method in brief: as §3
Klebsiella pneumoniae [42] = assay: Antibacterial activity against ESBL-positive Klebsiella pneumoniae J 14368/08 after 48 hrs by microdilution broth method; format: functional; settings: J 14368/08, 48 h; method in brief: as §1
Nakaseomyces glabratus [43] = assay: Antifungal activity against Candida glabrata 20/I after 24 hrs by microdilution broth method; format: functional; method in brief: as §2

O=C(Nc1ccc(Cl)c(Cl)c1)c1ccc([N+](=O)[O-])cc1O
MIC (Escherichia coli [1]): > 500 µM | MIC [2]: 1.95 µM (≈ 0.638 µg/mL) | MIC (Aspergillus fumigatus [3]): 31.2 µM (≈ 10.2 µg/mL) | MIC (Candida albicans [4]): 62.5 µM (≈ 20.4 µg/mL) | MIC (Enterococcus sp. [5]): 500 µM (≈ 164 µg/mL) | MIC (Pseudomonas aeruginosa [6]): > 500 µM | MIC (Klebsiella pneumoniae [7]): > 500 µM | MIC (Mycobacterium kansasii [8]): 16 µM (≈ 5.23 µg/mL) | MIC (Klebsiella pneumoniae [9]): > 500 µM | MIC (Mycobacterium avium [10]): 32 µM (≈ 10.5 µg/mL) | MIC (Enterococcus sp. [11]): 125 µM (≈ 40.9 µg/mL) | MIC (Candida albicans [12]): 62.5 µM (≈ 20.4 µg/mL) | MIC [13]: 1.95 µM (≈ 0.638 µg/mL) | MIC (Pichia kudriavzevii [14]): 15.6 µM (≈ 5.11 µg/mL) | MIC (Trichosporon asahii [15]): 15.6 µM (≈ 5.11 µg/mL) | MIC (Mycobacterium kansasii [16]): 16 µM (≈ 5.23 µg/mL) | MIC [17]: 125 µM (≈ 40.9 µg/mL) | MIC (Nakaseomyces glabratus [18]): 62.5 µM (≈ 20.4 µg/mL) | MIC (Escherichia coli [19]): > 500 µM | MIC [20]: 8 µM (≈ 2.62 µg/mL) | MIC [21]: 4 µM (≈ 1.31 µg/mL) | IC50 (HepG2): 1400 nM | MIC (Lichtheimia corymbifera [22]): 31.2 µM (≈ 10.2 µg/mL) | MIC (Staphylococcus aureus [23]): 1.95 µM (≈ 0.638 µg/mL) | MIC (Mycobacterium kansasii [24]): 8 µM (≈ 2.62 µg/mL) | MIC (Candida tropicalis [25]): 125 µM (≈ 40.9 µg/mL) | MIC (Trichosporon asahii [26]): 7.81 µM (≈ 2.55 µg/mL) | MIC (Pseudomonas aeruginosa [27]): > 500 µM | MIC (Mycobacterium kansasii [28]): 4 µM (≈ 1.31 µg/mL) | MIC (Staphylococcus aureus [29]): 1.95 µM (≈ 0.638 µg/mL) | MIC (Lichtheimia corymbifera [30]): 31.2 µM (≈ 10.2 µg/mL) | MIC (Staphylococcus aureus [31]): 3.9 µM (≈ 1.28 µg/mL) | MIC (Mycobacterium kansasii [32]): 8 µM (≈ 2.62 µg/mL) | MIC (Klebsiella pneumoniae [33]): > 500 µM | MIC (Aspergillus fumigatus [34]): 31.2 µM (≈ 10.2 µg/mL) | MIC (Mycobacterium avium [35]): 62.5 µM (≈ 20.4 µg/mL) | MIC (Candida tropicalis [36]): > 250 µM | Selectivity Index [37]: 0.175 | MIC (Pichia kudriavzevii [38]): 7.81 µM (≈ 2.55 µg/mL) | MIC (Staphylococcus aureus [39]): 3.9 µM (≈ 1.28 µg/mL) | MIC [40]: 125 µM (≈ 40.9 µg/mL) | MIC (Mycobacterium kansasii [41]): 8 µM (≈ 2.62 µg/mL) | MIC (Klebsiella pneumoniae [42]): > 500 µM | MIC (Nakaseomyces glabratus [43]): 31.2 µM (≈ 10.2 µg/mL)
